PMC3651860 (Journal of the American Chemical Society, 2011)
Entries after “also recorded” stand apart in the source; their conditions may differ. Like-named read-outs stand apart in the source and are kept apart here. Values belong to the molecule of their own block, whether it stands above or below them. Primed or numbered codes have the meaning given here. Biotin′ = not defined here; Az8 = not defined here

Columns and labels:
[1] = system: Akt1-S473E-T308P; assay: Competitive enzyme kinetic assays of Akt1 with triligand; type: biochemical
How it was run: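 Akt1 kinase domain (S473E mimic, Hi5 insect-cell expressed, T308-phosphorylated form) assayed at varying peptide-substrate or ATP concentrations across varying test compound concentrations. KM and Vmax were fitted by nonlinear regression. Ki came from negative x-intercepts of Dixon plots (1/v vs [compound], varying ATP), and Ki' from intercepts of Cornish-Bowden plots ([peptide]/v vs [compound], varying peptide). Both are given as mean ± standard deviation.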

[2] = system: Akt1-S473E-T308P; conditions: read-out: KM (literature); ATP; ref 21 (Klein et. al.); cited from earlier work
[3] = system: Akt1-S473E-T308P; assay: Akt1 kinase inhibition test of candidate anchor sequences; type: biochemical; conditions: Figure S6
Target sequence in this assay (P31749 150-480 S473E limits assumed): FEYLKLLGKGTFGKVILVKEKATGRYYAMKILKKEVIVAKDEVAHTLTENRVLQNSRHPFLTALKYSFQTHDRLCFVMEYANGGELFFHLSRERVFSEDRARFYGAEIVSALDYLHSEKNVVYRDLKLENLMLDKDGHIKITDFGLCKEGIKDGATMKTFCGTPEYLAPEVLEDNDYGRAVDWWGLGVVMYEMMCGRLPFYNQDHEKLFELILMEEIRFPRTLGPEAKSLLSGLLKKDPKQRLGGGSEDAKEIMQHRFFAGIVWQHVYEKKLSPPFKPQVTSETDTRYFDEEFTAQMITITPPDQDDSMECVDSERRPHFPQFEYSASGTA

[4] = system: Akt-S473E; assay: ELISA with immobilized Akt-S473E; type: binding
How it was run: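 Akt1-S473E kinase domain, expressed in Hi5 insect cells, was immobilized on Ni-NTA plates. It was incubated with varying concentrations of biotinylated test peptide. Binding signal was normalized to the binding observed at saturation.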

[5] = system: Akt1; assay: ELISA-based binding analysis over a range of kinase concentrations, Akt1; conditions: Figure S18
[6] = system: GSK3β; assay: ELISA-based binding analysis over a range of kinase concentrations, GSK3β; conditions: Figure S18
[7] = system: AKT in fixed OVCAR3 cells; assay: Immunocytochemistry; type: cell-based; conditions: permeabilized OVCAR3 cells, unstimulated vs EGF+insulin
How it was run: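 OVCAR3 cells were left unstimulated or treated with EGF plus insulin, then fixed and permeabilized. They were stained with fluorescein-labelled test compound, and a fluorescein-conjugated anti-Akt monoclonal antibody served as benchmark. Akt localization was imaged by immunofluorescence microscopy.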

[8] = biological target: Akt1 kinase domain with the S473E mutation (Akt1-S473E)

Molecule: Nc1ncnc2c1ncn2[C@@H]1O[C@H](COP(=O)(O)OP(=O)(O)OP(=O)(O)O)[C@@H](O)[C@H]1O [ATP, reference compound]
Vmax ([1]; Akt1-S473E-T308P, V vs. [ATP], variable [Triligand], nonlinear regression): 98996 ± 8242 pmol/min/mg
Km ([1]; read-out: KM (this work), Akt1-S473E-T308P, nonlinear regression (GraphPad), V vs. [ATP], variable [Triligand]): 213 ± 25 µM
Km [2]: 155 µM

Molecule: Az8-VFYRLGY-CONH2 [anchor peptide]
inhibition of the Akt1 kinase ([3]; absence of the conjugated small molecule inhibitor (Ac7)): ~95%
inhibition of the Akt1 kinase ([3]; presence of the conjugated small molecule inhibitor (Ac7)): ~95%
affinity ([4]; anchor peptide, Akt, assay of this value not stated at the place): > 25 µM

Molecule: triligand: tertiary peptide Ac-Az8-RHERI-CONH2 conjugated to the biligand to form a biotinylated branched triligand (chain 1 VFYRLGY; chain 2 FWFLRG; not fully specified; N-terminal azido amino acid Az8 before V, joined through a 1,4-triazole to the Pra of the secondary peptide; C-terminal biotin | N-terminal propargylglycine (Pra) before F, joined through a 1,4-triazo)
affinity for Akt1 (in words) ([4]; comparison within anchor/biligand/triligand series): only marginally improved over the biligand; also recorded: only a modest affinity improvement
change of affinity for Akt1, biligand to triligand [5]: increases modestly
decrease of affinity for GSK3β, biligand to triligand [6]: approximately 2 fold
inhibitory potency (in words) [1]: low micromolar inhibitory potency
effect on KM ([1]; ATP is the varied substrate): no effect on KM
effect on enzyme Vmax ([1]; increasing triligand concentration, varied [ATP] or varied [peptide]): reduction in the enzyme Vmax for both substrates
effect on KM ([1]; peptide concentration is varied): KM decreases
inhibition mode ([1]; varied [ATP], variable [Triligand]): noncompetitive inhibition
inhibition mode ([1]; varied [ATP], variable [Triligand], listed as Triligand): Noncompetitive
inhibition mode ([1]; varied [Peptide], variable [Triligand]): uncompetitive inhibition
mode of inhibition / inhibitory mechanism, overall ([1]; with respect to ATP and peptide substrates): allosteric mode of inhibition; also recorded: triligand inhibition occurs in a noncompetitive fashion; also recorded: not competitive with respect to either the peptide or ATP binding site; also recorded: allosteric mechanism

Molecule: fluorescein-labeled triligand: fluorescein-labeled triligand employed as an ICC imaging agent (chain 1 VFYRLGY; chain 2 FWFLRG; chain 3 RHERI; N-terminal azido amino acid Az8 before V, joined through a 1,4-triazole to the Pra of the secondary peptide | N-terminal propargylglycine (Pra) before F, joined through a 1,4-triazole to Az8 of the an)
Akt localization in ICC (in words) [7]: localization of Akt at the plasma membrane after cell stimulation

Kd [8]: > 25 µM
Molecule: {Ac-Az8}-VFYRLGY-{Biotin′} (reading uncertain; also: printed as Ac-Az8-VFYRLGY-Biotin) [biotinylated anchor peptide Ac-Az8-VFYRLGY-Biotin]
